Reference: ChEMBL document CHEMBL1121642, “Synthesis and antiherpetic activity of some 4-[(aryloxy)alkyl]pyrazoles” (1981)
In brackets after ≈: the same amount, converted by molar mass. Activity calls are given as the source filed them. No cut-off for these calls is given here.

Legend:
Human alphaherpesvirus 2 [1] = test: (§1) Effect on the survival rate of mouse infected with herpes genitalis (HSV-2) administered intravaginally at 2% dosage twice in a day; format: functional
In short: (§2)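 HSV-2 mouse genital model, infected intravaginally. Drug prepared in water + 1% gum tragacanth and given intravaginally b.i.d. via saturated cotton tampons, starting 4 h postinfection. Tampons were re-dosed with 0.02 mL 6 h after insertion and replaced daily. Test ended at day 14, with survivors assigned survival time >14 days. Read-out: % survival and average survival time.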

Mus musculus [2] = test: as §1; format: functional; in short: as §2
Mus musculus [3] = test: Effect on the survival rate of mouse infected with herpes genitalis (HSV-2) administered intravaginally at 5% dosage twice in a day; format: functional; in short: as §2
Human alphaherpesvirus 2 [4] = test: Tested in vitro for minimum inhibitory activity against Herpes simplex virus type -2 (HSV-2); Inactive; format: functional, organism-based
Human alphaherpesvirus 2 [5] = test: Tested in vitro for minimum inhibitory activity against Herpes simplex virus type -2 (HSV-2); format: functional
Mus musculus [6] = species on record: Mus musculus; test: Effect on the survival rate of mice infected intravaginally with Herpes simplex virus type -2 (HSV-2) at 1.25% dosage twice in a day; format: functional
In short: (§3)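 Mice infected intravaginally with a tampon (dental pellet) saturated with HSV suspension. Aqueous drug solution given intravaginally b.i.d. on cotton tampons, starting 4 h postinfection. Each tampon stayed in 24 h, was re-moistened with 0.02 mL drug 6 h after insertion, and was replaced daily. Deaths were recorded daily to 14 days. Read-out: % survival and average survival time, with survivors scored >14 days.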

Mus musculus [7] = species on record: Mus musculus; test: Effect on the survival rate of mice infected intravaginally with Herpes simplex virus type -2 (HSV-2) at 2.5% dosage twice in a day; format: functional; in short: as §3
Mus musculus [8] = species on record: Mus musculus; test: Effect on the survival rate of mice infected intravaginally with Herpes simplex virus type -2 (HSV-2) at 5% dosage twice in a day; format: functional; in short: as §3

O=C(O)CP(=O)(O)O [FOSFONET] was tested, and the Survival (Human alphaherpesvirus 2 [1]) was 90%, the Average survival (Mus musculus [2]) was >13 days and the Average survival (Mus musculus [3]) was >13 days. It also gave a Survival (Mus musculus [3]) of 90%.
In the case of CCc1nn(CC(F)(F)F)c(CC)c1CCCCCCOc1ccc(OC)cc1Cl, the MIC (Human alphaherpesvirus 2 [4]) is reported as “inactive”.
In the case of CCc1nn(C)c(CC)c1CCCCCOc1ccc(OC)cc1Cl, the MIC (Human alphaherpesvirus 2 [5]) is reported as 3 µg/mL (≈ 8.22 µM).
For CCc1nn(C(=O)CCCN2CCOCC2)c(CC)c1CCCCCCOc1ccc(OC)cc1Cl, the MIC (Human alphaherpesvirus 2 [5]) was 3 µg/mL (≈ 5.77 µM).
In the case of CCCCn1nc(C)c(CCCCCCOc2ccc(OC)cc2Cl)c1C, the MIC (Human alphaherpesvirus 2 [5]) is reported as 6 µg/mL (≈ 15.3 µM).
In the case of CCc1n[nH]c(CC)c1CCCCCCOc1ccc(OC)cc1Cl, the MIC (Human alphaherpesvirus 2 [5]) is reported as 6 µg/mL (≈ 16.4 µM), the Average survival (Mus musculus [6]) is reported as >10 days and the Survival (Mus musculus [6]) is reported as 30%. For the same compound, the Average survival (Mus musculus [7]) was >11 days, the Survival (Mus musculus [7]) was 40% and the Average survival (Mus musculus [8]) was >11 days. For the same compound, the Survival (Mus musculus [8]) was 60%.
CCc1n[nH]c(CC)c1CCCCCCOc1ccc(SC)cc1Cl was tested, and the MIC (Human alphaherpesvirus 2 [4]) was “inactive”.
For COc1ccc(OCCCCCCc2c(C)n[nH]c2C)c(Cl)c1, the MIC (Human alphaherpesvirus 2 [5]) was 3 µg/mL (≈ 8.91 µM).
CCc1n[nH]c(CC)c1CCCCCOc1ccc(OC)cc1Cl showed an MIC (Human alphaherpesvirus 2 [5]) of 6 µg/mL (≈ 17.1 µM).
CCc1n[nH]c(CC)c1CCCCOc1ccc(OC)cc1Cl was tested, and the MIC (Human alphaherpesvirus 2 [5]) was 6 µg/mL (≈ 17.8 µM).
For CCc1n[nH]c(CC)c1CCCCCCOc1cc(Cl)c(OC)cc1Cl, the MIC (Human alphaherpesvirus 2 [4]) was “inactive”.
With CCc1n[nH]c(CC)c1CCCCCCOc1ccc([N+](=O)[O-])cc1Cl the MIC (Human alphaherpesvirus 2 [4]) was “inactive”.
CCc1nn(-c2ccccc2)c(CC)c1CCCCCCOc1ccc(OC)cc1Cl gave an MIC (Human alphaherpesvirus 2 [5]) of 3 µg/mL (≈ 6.8 µM).
Compound COc1ccc(OCCCCCCc2c(-c3ccccc3)n[nH]c2-c2ccccc2)c(Cl)c1 has an MIC (Human alphaherpesvirus 2 [5]) of 3 µg/mL (≈ 6.51 µM).
With CCc1n[nH]c(CC)c1CCCCCCCOc1ccc(OC)cc1Cl the MIC (Human alphaherpesvirus 2 [5]) was 6 µg/mL (≈ 15.8 µM).
CCOC(=O)Cn1nc(CC)c(CCCCCCOc2ccc(OC)cc2Cl)c1CC showed an MIC (Human alphaherpesvirus 2 [5]) of 6 µg/mL (≈ 13.3 µM).
In the case of CCc1nn(C)c(CC)c1CCCCCCOc1ccc(OC)cc1Cl, the MIC (Human alphaherpesvirus 2 [5]) is reported as 6 µg/mL (≈ 15.8 µM).
